Activity calls are given as the source filed them. No cut-off for these calls is given here.
Columns and labels:
[1] = species: Mus musculus; test: Adjuvant activity in immunized C57BL/6 mouse assessed as increase in OVA-specific IgG production in serum at 0.3 umol treated with ovalbumin for 7 days followed by stimulation with OVA for 7 days and restimulation with OVA measured 24 to 48 hrs post OVA challenge; assay type: functional
Outline: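 Sera were taken on days 0, 7 and 14 from C57BL/6 mice sensitized s.c. with emulsion containing OVA 200 μg ± adjuvant 0.3 μmol and footpad-challenged with OVA on day 7. OVA-specific IgG, IgG1, IgG2b and IgG2c were measured by ELISA with HRP-coupled anti-mouse secondaries. EC50 was taken from absorbance at 450 nm plotted against log serum concentration.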

[2] = target: T1, C-type lectin domain family 4 member E (Mus musculus) (UniProt Q9R0Q8); test: Agonist activity at mincle in wild type C57BL/6 mouse GM-CSF derived BMDM assessed as increase in IL-1beta release at 0.1 to 1 nmol after 24 hrs by sandwich ELISA
T1 sequence (whole entry): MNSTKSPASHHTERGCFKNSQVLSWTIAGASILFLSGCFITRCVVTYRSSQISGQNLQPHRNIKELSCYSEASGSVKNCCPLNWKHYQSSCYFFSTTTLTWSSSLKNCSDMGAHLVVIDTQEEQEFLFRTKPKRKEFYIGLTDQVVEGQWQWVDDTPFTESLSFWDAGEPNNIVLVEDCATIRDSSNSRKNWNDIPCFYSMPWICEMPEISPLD
Outline: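 Wild-type or Mincle−/− C57BL/6 bone marrow was cultured 8 days with GM-CSF 50 ng/mL in complete RPMI. Macrophages were detached with Acutase and seeded on ligand-coated plates (0.1 or 1 nmol/well); LPS 100 ng/mL was used as comparator. Supernatant was taken at 24 h and TNF, IL-6, IL-1β and MIP-2 measured by sandwich ELISA. Representative of three experiments in triplicate (±SD).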

[3] = Toxicity in Atlantic horseshoe crab blood limulus amebocyte lysate by chromogenic endotoxin test; conditions: limulus polyphemus
Outline: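 Endotoxin was measured by chromogenic Limulus amebocyte lysate assay at a sensitivity of ≤0.1 EU/mL.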

[4] = test system: T2, C-type lectin domain family 4 member E (Homo sapiens), Q9ULY5 [R183A]; test: Agonist activity at human mincle R183A mutant expressed in NFAT-GFP reporter cells up to 3000 pmol after 18 hrs by flow cytometric analysis; assay type: cell-based
T2 sequence (whole entry): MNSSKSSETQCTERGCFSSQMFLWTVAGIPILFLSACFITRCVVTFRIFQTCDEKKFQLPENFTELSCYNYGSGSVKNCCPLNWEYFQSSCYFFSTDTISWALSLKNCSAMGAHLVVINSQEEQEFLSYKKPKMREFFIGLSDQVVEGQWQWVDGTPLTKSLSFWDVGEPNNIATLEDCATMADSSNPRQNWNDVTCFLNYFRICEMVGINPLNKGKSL
Outline: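 The hMincle R183A mutant, made by site-directed mutagenesis, was retrovirally introduced into 2B4 NFAT-GFP cells expressing FcRγ only. Cells were stimulated on plates coated with increasing ligand amounts for 18 h, and NFAT-GFP was read by flow cytometry. Mean of two independent experiments in duplicate (±SEM).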

[5] = species: Mus musculus; test: Adjuvant activity in immunized C57BL/6 mouse assessed as footpad swelling at 0.3 umol treated with ovalbumin for 7 days followed by stimulation with OVA for 7 days measured 24 to 48 hrs post OVA challenge; assay type: functional
[6] = species: Mus musculus; test: Adjuvant activity in immunized C57BL/6 mouse assessed as increase in splenocyte number at 0.3 umol treated with ovalbumin for 7 days followed by stimulation with OVA for 7 days and restimulation with OVA measured 24 to 48 hrs post OVA challenge; assay type: functional
Outline: (§1)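 C57BL/6 mice (8–12 wk) given s.c. oil-in-water emulsion (mineral oil/Tween-80/PBS 9:1:90) holding OVA 200 μg ± adjuvant 0.3 μmol; controls were OVA alone or no OVA. Footpad challenge with OVA 100 μg on day 7, spleens taken day 14. Splenocytes restimulated with OVA 10, 30 or 100 μg/mL. Cell number read at 450 nm after 3 h with a count reagent; IFN-γ and IL-17 measured by ELISA.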

[7] = species: Mus musculus; test: Adjuvant activity in immunized C57BL/6 mouse assessed as increase in antigen specific IFNgamma production in spelnocytes at 0.3 umol treated with ovalbumin for 7 days followed by stimulation with OVA for 7 days and restimulation with OVA measured 24 to 48 hrs post OVA challenge; assay type: functional, cell-based; outline: as §1

In the case of `CCCCCCCCCCCCCCCCCCOc1ccc(C(=O)OC[C@H]2O[C@H](O[C@H]3O[C@H](COC(=O)c4ccc(OCCCCCCCCCCCCCCCCCC)cc4O)[C@@H](O)[C@H](O)[C@H]3O)[C@H](O)[C@@H](O)[C@@H]2O)c(O)c1`, the Activity [1] is reported as “Active”, the Activity [2] is reported as “Active” and the Activity [3] is reported as “<= 0.1 EU/ml”. The Activity [4] was “inactive”, the Activity [5] was “inactive” and the Activity [6] was “Active”. The Activity [7] was “Active”.

Source: ChEMBL document CHEMBL4033780, “Lipidated Brartemicin Analogues Are Potent Th1-Stimulating Vaccine Adjuvants” (J Med Chem, 2018)
